# Bioassay records (PubChem)
# Hits are enriched below; roughly 3.2% of the tested compounds scored in any of these assays.
# OX1R antag-1: blocks the human orexin 1 receptor. CHO/OX1R cells, Fluo-8 calcium fluorescence, orexin A. inhibition, % at 5 µM. actives 0.43% (n = 330,000). AID 434989. O43613;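 active = inhibition above its plate's threshold, mean inhibition of all tested compounds on the plate plus 3 SD, cut at about 37% in these data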
# GPR7 antag: human neuropeptides B/W receptor 1 antagonism | GPR7-expressing cells, fluorescence antagonist assay | inhibition, % at 4.4 µM | actives 1.1% (n = 290,000) | AID 1861; in the data active = inhibition above about 16%, passing the limit was not always enough;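 also: cells stimulated with the agonist NPW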
# OX1R antag-2: blocks the human orexin 1 receptor | O43613 | actives 1.8% (n = 330,000) | OX1R-expressing cells, FRET antagonist read-out | inhibition, % at 6.6 µM; in the data active = inhibition mostly above about 38%, no sharp cut-off; inactive = mostly below about 40%
# CHO parental Ca: counter-screen for OX1R antagonists: effect in parental CHO cells; actives 0.63% (n = 330,000); inhibition, % at 5.6 µM; AID 463079; parental CHO-K1, ATP-induced calcium, Fluo-8 fluorescence;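 active = inhibition above that plate's mean sample inhibition plus 3 SD, cut at about 26% in these data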
#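 Material: Parental CHO cells | Reagent: ATP | Compound dosing: Single nominal dose of 5.6 µM per compound | Detection: Intracellular calcium via Fluo-8 no-wash fluorescent dye | Read-out: % inhibition of ATP-induced calcium mobilization | Benchmarks: Low control ATP plus DMSO, high control DMSO only | Replicates: Singlicate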
# TRPN1 ag: activates the zebrafish TRPN1 channel; HEK293 zebrafish TRPN1-YFP, Fluo-8 calcium fluorescence; 100% = response to 87 µM carbachol; activation, % at 3 µM; actives 0.18% (n = 220,000); AID 1424;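 active = activation above its plate's cutoff, the mean activation of test wells on that plate plus 3 SD, cut at about 19% in these data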
#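 System: zebrafish TRPN1-YFP in HEK293 cells / Dosing: 3 µM single point / Timing: dye loading 1 h at 37 °C, then 30 min room temperature / Signal: Fluo-8 calcium fluorescence, excitation 470-495 nm, emission 515-575 nm / Read-out basis: percent activation from peak over basal fluorescence ratio, control-normalized / Control set: high carbachol 87 µM, low DMSO alone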
# TRPML3 ag: activates the human TRPML3 channel; Q8TDD5; HEK293 TRPML3-YFP, Fluo-8 calcium fluorescence; 100% = the carbachol control signal; activation, % at 3 µM; actives 0.29% (n = 220,000); AID 1448;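 active = activation above its plate's cutoff, the mean activation of the plate's test wells plus 3 SD, cut at about 12% in these data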
# Target sequence (Q8TDD5 whole entry, looked up): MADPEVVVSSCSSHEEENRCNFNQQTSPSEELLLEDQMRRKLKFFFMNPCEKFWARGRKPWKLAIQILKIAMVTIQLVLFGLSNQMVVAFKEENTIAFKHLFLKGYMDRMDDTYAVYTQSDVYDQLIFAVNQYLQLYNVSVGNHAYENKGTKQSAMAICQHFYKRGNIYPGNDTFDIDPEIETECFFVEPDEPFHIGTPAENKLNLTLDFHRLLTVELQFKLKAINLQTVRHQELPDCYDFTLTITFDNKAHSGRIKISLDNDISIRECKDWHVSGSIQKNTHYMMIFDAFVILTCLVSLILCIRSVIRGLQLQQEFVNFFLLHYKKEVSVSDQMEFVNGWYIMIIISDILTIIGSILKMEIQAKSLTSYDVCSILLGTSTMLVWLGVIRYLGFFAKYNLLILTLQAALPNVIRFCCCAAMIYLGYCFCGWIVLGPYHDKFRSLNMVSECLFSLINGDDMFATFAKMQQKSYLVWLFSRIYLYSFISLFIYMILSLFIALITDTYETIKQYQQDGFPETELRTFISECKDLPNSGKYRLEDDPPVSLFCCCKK
#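 Material: HEK293 cells stably carrying human TRPML3-YFP; compound dosing: single dose, 3 µM final nominal compound, 0.3% DMSO final; incubation: 1-h 37 °C dye load, 5-s basal, 120-s post-compound reads; technique: Fluo-8 intracellular calcium fluorescence, excitation 470-495 nm, emission 515-575 nm; read-out basis: percent activation from peak-to-basal fluorescence ratio, scaled between DMSO and carbachol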
# A number is an active result; . = inactive; / = no result given.
SMILES,OX1R antag-1,GPR7 antag,OX1R antag-2,CHO parental Ca,TRPN1 ag,TRPML3 ag
O=C(N/N=C/c1cccnc1)c1ccc([N+](=O)[O-])cc1Cl,.,.,34.9,.,.,.
O=C(Cn1c(=O)oc2ccccc21)NCc1ccco1,.,18,.,.,.,.
O=C1NC[C@H](c2ccccc2)OC(=O)[C@@H](Cc2ccc(F)cc2)C/C=C\C[C@H]1CC(=O)N(CCO)Cc1ccccc1,.,/,56,.,/,/
COc1ccc(/C=C/C(=O)O)cc1S(=O)(=O)N1CCCCC1,.,.,.,.,.,.
O=C(CSc1ccc([N+](=O)[O-])cc1)Nc1cccc(S(=O)(=O)Nc2ccccc2F)c1,.,.,.,46,.,.
O=S(=O)(NCc1ccccn1)c1ccc(Cl)s1,.,.,.,.,.,.
Cn1ccnc1C(O)c1ccccc1 (centres undefined),.,.,.,.,.,.
Cc1nc2ccccn2c1C(=O)N/N=C/c1ccc([N+](=O)[O-])o1,.,.,65.2,.,.,.
Cc1ccccc1OCCSc1nc2ccccc2n1CCC(=O)O,.,.,74,.,/,/
O=C(Nc1c(Cl)ccc2nsnc12)c1ccc([N+](=O)[O-])o1,.,.,57,.,/,/
Cc1cccc(-n2c(SCC(=O)NCc3ccc4c(c3)OCO4)nc3ccccc3c2=O)c1,.,.,40,.,.,.
CC(C)Oc1ccc(/C=N/NC(=O)c2nnn(-c3nonc3N)c2CN(C)c2ccccc2)cc1,.,.,56,.,/,/
Cc1noc(C)c1COc1ccc(C(=O)OCc2nnc(-c3ccc(Cl)cc3)o2)cc1,54,.,.,35,.,.
C=Cc1ccc(Cn2nc(-c3ccc(C)cc3)ccc2=O)cc1,.,.,.,44,/,/
Cc1noc(/C=C/c2ccccn2)c1[N+](=O)[O-],.,.,62.5,.,/,/
CCOc1cc(N2CCOCC2)c(OCC)cc1NC(=O)c1cc(-c2ccco2)nc2ccccc12,.,.,37,.,.,.
S=C(NCCCN1CCOCC1)N1CCN(c2nc(-c3ccc(Cl)cc3)cs2)CC1,.,.,.,.,.,.
COc1ccccc1NC(=O)N1CCCC1C(=O)NCCc1ccccc1 (centres undefined),.,.,.,.,/,/
Cc1ccc(NC(=O)CSc2nc3ccccc3c(=O)n2CCCN2CCCCC2)cc1Cl,.,25.2,.,.,.,.
O=S(=O)(Nc1nc(-c2ccccc2)cs1)c1cc(Cl)ccc1Cl,.,.,.,.,/,/
Cc1c(C(=O)Nc2nonc2-c2ccc(F)cc2)oc2ccc(F)cc12,.,.,49,.,/,/
O=C(CCS(=O)(=O)c1cccs1)Nc1ccc(C(=O)NCc2ccccc2)cc1,.,.,.,.,.,.
COc1ccc(NC(=O)COc2ccc(/C=C/c3cccc[n+]3C)cc2OC)cc1,.,.,.,.,/,/
COc1ccc(NC(=O)c2cc(-c3ccc(OC)c(OC)c3)on2)cc1OC,.,.,.,.,.,.
CCCCSc1nc(C)cc(C)c1S(=O)(=O)c1ccccc1C,.,.,.,39,.,.
SMILES,OX1R antag-1,GPR7 antag,OX1R antag-2,CHO parental Ca,TRPN1 ag,TRPML3 ag
C[n+]1ccc(/C=C/c2ccccc2O)c2ccccc21,.,.,72,.,.,.
O=C(Nc1cccnc1)c1ccccc1Cl,.,.,.,.,/,/
Cc1noc(C)c1COc1ccc(CC(=O)NCc2ccccc2)cc1,.,17.9,.,.,.,.
O=C(Nc1ccc(F)cc1)Nc1cc(OCC(F)(F)F)cc(OCC(F)(F)F)c1,.,.,.,40.2,.,.
COc1cc(CNCCO)cc(Cl)c1OCc1ccc(Cl)cc1Cl,.,58.0,.,.,.,.
Cc1ccc(Nc2nc(NCc3ccco3)c3ccccc3n2)cc1,47,34,.,56,.,.
CCC1(CC)NC(=O)N(CC(=O)OC(C)C(=O)Nc2ccccc2OC)C1=O (centres undefined),.,/,.,.,/,/
CCc1cc(=O)oc2cc(OCc3ccc(C(=O)O)o3)ccc12,.,.,.,.,/,/
O=C(Nc1ccc(Br)c(C(F)(F)F)c1)c1ccccc1,.,.,.,.,.,.
Cc1cc(C(=O)CCC(=O)NCC2COc3ccccc3O2)c(C)s1 (centres undefined),.,/,.,.,/,/
COc1cc2[nH]c(C(=O)N3CCN(c4ccccc4F)CC3)cc2c(OC)c1OC,.,.,.,.,/,/
Cc1cccc2c1N(CCOc1ccccc1Cl)C(=O)C2=O,.,.,.,.,.,.
C/C(=N\NC(=O)c1nnn(-c2nonc2N)c1CN(C)c1ccccc1)c1ccc(O)cc1,.,.,.,.,/,/
CCn1c(=O)c(C(=O)Nc2nc3ccccc3[nH]2)c(O)c2ccccc21,106,.,.,98,.,.
O=C(N/N=C\c1ccc([N+](=O)[O-])o1)c1cncc(Br)c1,.,.,.,.,.,.
N#CC1(NC(=O)COC(=O)c2ccccc2[N+](=O)[O-])CCCCC1,.,/,.,.,/,/
COc1ccc(-c2noc(-c3ccccc3C(=O)Nc3cccnc3)n2)cc1OC,.,.,.,.,.,.
CN(C)S(=O)(=O)c1ccc(N2CCCC2)c(C(=O)NNC(=O)c2ccccc2)c1,.,/,.,.,/,/
CN(Cc1ccco1)C(=O)c1ccc(S(=O)(=O)N2CCCCCC2)cc1,.,/,.,.,/,/
CC(=O)NC1(NC(C)=O)CCN(C)CC1,.,.,.,.,.,.
O=C(CNC(=O)C(c1ccccc1)c1ccccc1)N/N=C/c1cccnc1,.,20,.,.,.,.
CCCCCCCCCn1c2c(c(=N)c3c1CCC3)CCCC2,/,68,/,/,.,.
O=C(CSc1nc2ccc(Cl)cc2[nH]1)c1c[nH]c2ccccc12,.,.,41,.,.,.
Cc1nc(-c2ccc(NC(=O)c3ccc(Br)o3)cc2)cs1,.,.,.,.,/,/
COc1ccc(NS(=O)(=O)c2ccc(-c3coc(C)n3)cc2)cc1,.,.,.,.,/,/
O=C(COC(=O)c1cc[n+]([O-])cc1)Nc1ccc(Cl)cc1C(F)(F)F,.,/,.,.,/,/
N/C(=N\OC(=O)c1cccc(Cn2cc(C(F)(F)F)ccc2=O)c1)c1ccccc1,48,.,.,46,.,.
COCCN(CCOC)S(=O)(=O)c1ccc(C(=O)NCCCN2CCOCC2)cc1,.,.,.,56.0,.,.
CCOC(=O)c1cn2nc(SCc3ccccc3)nc2nc1C,.,.,.,.,/,/
